Data taken from ChEMBL document CHEMBL4406829, “Synthesis and in vitro evaluation of piperazinyl-ureido sulfamates as steroid sulfatase inhibitors” (Eur J Med Chem, 2019).
pIC50: −log10 of the molar value.

Experiments:
[1] = target: T1, Steryl-sulfatase (Homo sapiens) (UniProt P08842); assay: Inhibition of steroid sulfatase in human JEG3 cell lysates assessed as residual activity at 10 uM using [3H] E1S as substrate after 1 hr by scintillation spectrometry analysis relative to control; values are per cent of control; conditions: Lysate
T1 sequence (whole entry): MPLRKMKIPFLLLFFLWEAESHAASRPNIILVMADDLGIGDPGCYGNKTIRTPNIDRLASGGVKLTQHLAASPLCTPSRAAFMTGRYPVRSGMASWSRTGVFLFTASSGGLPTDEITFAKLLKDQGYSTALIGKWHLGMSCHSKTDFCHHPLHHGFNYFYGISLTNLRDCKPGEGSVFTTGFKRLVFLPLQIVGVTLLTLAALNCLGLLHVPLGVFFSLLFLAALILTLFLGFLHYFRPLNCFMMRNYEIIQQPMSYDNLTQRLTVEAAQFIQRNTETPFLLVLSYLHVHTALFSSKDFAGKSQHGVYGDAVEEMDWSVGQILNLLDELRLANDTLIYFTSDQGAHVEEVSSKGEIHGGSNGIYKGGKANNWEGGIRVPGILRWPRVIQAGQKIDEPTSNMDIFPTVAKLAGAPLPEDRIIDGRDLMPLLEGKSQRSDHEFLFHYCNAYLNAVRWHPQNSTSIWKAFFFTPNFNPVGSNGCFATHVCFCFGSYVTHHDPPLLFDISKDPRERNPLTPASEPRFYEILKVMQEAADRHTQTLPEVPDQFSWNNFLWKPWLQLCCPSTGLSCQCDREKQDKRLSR

Steryl-sulfatase = target: T2, Steryl-sulfatase (Homo sapiens, UniProt P08842); assay: Inhibition of steroid sulfatase in human JEG3 cell using [3H] E1S as substrate after 1 hr by scintillation spectrometry analysis
T2 sequence (P08842 whole entry): T1 sequence (whole entry)
Outline: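 JEG-3 (human placental choriocarcinoma) lysate at 125 μg protein/mL incubated 1 h with inhibitor (0.001–10 μM) and [3H]E1S adjusted to 20 μM with unlabelled E1S. Estrone product was extracted with toluene, and [14C]E1 was used to correct for losses. Read-out was 3H/14C scintillation counting. IC50 from activity with and without inhibitor; mean ± S.D., n = 3.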

SMILES	residual activity [1] [%]	pIC50 (Steryl-sulfatase)
COc1cc(-c2ccnc(N3CCN(C(=O)Nc4ccc(OS(N)(=O)=O)cc4)CC3)n2)cc(OC)c1OC	19	–
NS(=O)(=O)Oc1ccc(NC(=O)N2CCN(Cc3cc4ccccc4o3)CC2)cc1	20.2	–
COc1ccc(-c2ccnc(N3CCN(C(=O)Nc4ccc(OS(N)(=O)=O)cc4)CC3)n2)cc1	7.9	–
Cc1cccc(N2CCN(C(=O)Nc3ccc(OS(N)(=O)=O)cc3)CC2)c1C	5.9	7.18
NS(=O)(=O)Oc1ccc(NC(=O)N2CCN(c3ccc(Cl)cc3)CC2)cc1	14.9	7.03
NS(=O)(=O)Oc1ccc(NC(=O)N2CCN(c3ccccc3)CC2)cc1	16.9	–
COc1cccc(N2CCN(C(=O)Nc3ccc(OS(N)(=O)=O)cc3)CC2)c1	26.3	–
NS(=O)(=O)Oc1ccc(NC(=O)N2CCN(c3nccc(-c4ccccc4)n3)CC2)cc1	65.9	–
COc1ccc(N2CCN(C(=O)Nc3ccc(OS(N)(=O)=O)cc3)CC2)cc1	37	–
Cc1cccc(N2CCN(C(=O)Nc3ccc(OS(N)(=O)=O)cc3)CC2)c1	10.4	–
Cc1cccc(-c2ccnc(N3CCN(C(=O)Nc4ccc(OS(N)(=O)=O)cc4)CC3)n2)c1	26.7	–
Cc1ccccc1N1CCN(C(=O)Nc2ccc(OS(N)(=O)=O)cc2)CC1	47.9	–
COc1ccc(-c2ccnc(N3CCN(C(=O)Nc4ccc(OS(N)(=O)=O)cc4)CC3)n2)cc1OC	60.7	–
NS(=O)(=O)Oc1ccc(NC(=O)N2CCN(c3nccc(-c4cccc(Br)c4)n3)CC2)cc1	39.4	–
NS(=O)(=O)Oc1ccc(NC(=O)N2CCN(Cc3ccccc3)CC2)cc1	18.7	–
NS(=O)(=O)Oc1ccc(NC(=O)N2CCN(c3nccc(-c4cc5ccccc5o4)n3)CC2)cc1	4.7	6.86
NS(=O)(=O)Oc1ccc(NC(=O)N2CCN(c3ccc(Cl)c(Cl)c3)CC2)cc1	23	5.91
NS(=O)(=O)Oc1ccc(NC(=O)N2CCN(c3ccc(F)cc3)CC2)cc1	93.5	–
NS(=O)(=O)Oc1ccc(NC(=O)N2CCN(c3nccc(-c4cccc(C(F)(F)F)c4)n3)CC2)cc1	44.3	–
Cc1cccc(N2CCN(C(=O)Nc3ccc(OS(N)(=O)=O)cc3F)CC2)c1C	109	–
NS(=O)(=O)Oc1ccc(NC(=O)N2CCN(c3ccc(Cl)cc3)CC2)c(F)c1	108	–

The remaining lines, values ahead:

residual activity [1] [%]	pIC50 (Steryl-sulfatase)	SMILES
71.6	–	CCCCCCCCN1CCN(C(=O)Nc2ccc(OS(N)(=O)=O)cc2Cl)CC1
29.6	–	CCCCCCCCN1CCN(C(=O)Nc2ccc(OS(N)(=O)=O)cc2F)CC1
13.9	7.72	CCCCCCCCN1CCN(C(=O)Nc2ccc(OS(N)(=O)=O)c(Cl)c2)CC1
3.5	7.48	CCCCCCCCCCN1CCN(C(=O)Nc2ccc(OS(N)(=O)=O)cc2)CC1
7.8	–	CCCCCCCCCCN1CCN(C(=O)Nc2ccc(OS(N)(=O)=O)cc2F)CC1
12.4	7.36	CCCCCCCCN1CCN(C(=O)Nc2ccc(OS(N)(=O)=O)cc2)CC1
25.4	–	CCCCCCCCCCN1CCN(C(=O)Nc2ccc(OS(N)(=O)=O)c(Cl)c2)CC1
11.4	8.06	CCCCCCCCN1CCN(C(=O)Nc2ccc(OS(N)(=O)=O)c(F)c2)CC1
15.1	7.77	Cc1cccc(N2CCN(C(=O)Nc3ccc(OS(N)(=O)=O)c(Cl)c3)CC2)c1C
110	–	NS(=O)(=O)Oc1ccc(NC(=O)N2CCN(c3ccc(Cl)cc3)CC2)cc1Cl
102	–	CCCCCCCCCCN1CCN(C(=O)Nc2ccc(OS(N)(=O)=O)cc2Cl)CC1
15.2	–	CCCCCCCCCCN1CCN(C(=O)Nc2ccc(OS(N)(=O)=O)c(F)c2)CC1
7.1	8.29	NS(=O)(=O)Oc1ccc(NC(=O)N2CCN(c3ccc(Cl)cc3)CC2)cc1F
27.7	5.77	CCCCCCCN1CCN(C(=O)Nc2ccc(OS(N)(=O)=O)cc2)CC1
